TNAP inh noacc – inhibitors of human TNAP without phosphate acceptor. P05186. purified TNAP, CDP-star luminescence, 30 min. inhibition, % at 20 µM. actives 0.26% (n = 200,000);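 active = tissue-nonspecific alkaline phosphatase inhibition above about 50% at 20 µM in the single-dose screen, limit read from the data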
G6PDH CS – counter-screen for G6PDH assay hits: L. mesenteroides G6PDH inhibition; Purified L. mesenteroides G6PDH, diaphorase/resazurin coupled fluorescence, 45 min; inhibition, % at 5 µM; actives 0.12% (n = 200,000); AID 1020; in the data active = inhibition above about 50%
TNAP act hiacc – TNAP (human) activation, high acceptor; P05186; 200,000 tested, under 10 active; purified TNAP, CDP-star luminescence, 1 M DEA, 30 min; hits give high values; 0 = EDTA background, 1 = DMSO-only activity; AID 1136; activation factor at 20 µM;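 active = activation factor at least 2 at 20 µM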
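Test system – human TNAP · Doses – 20 µM single point · Incubation – 30 min, room temperature · Signal – luminescent substrate turnover signal · Read-out basis – activation factor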
DTT redox prof – compounds producing H2O2 with reducing agent – biochemical, NIH compound library profiling, artefact control for MLSCN library redox annotation, primary screen | DTT-dependent redox cycling H2O2, phenol red/HRP absorbance; 100% = 100 µM peroxide control, 0% = buffer | activation, % at 10 µM | actives 0.03% (n = 200,000) | AID 878;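 active = activation of at least 50% relative to the plate's high and low controls in the primary single-dose screen; inactive = activation below 50%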;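 also: compound incubated with DTT at 0.8 mM final as the reducing agent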
p97 inhibitor – inhibitors of human p97 ATPase; P55072; recombinant p97 ATPase, Kinase-Glo ATP luminescence, 3 h; inhibition, % at 8 µM; actives 0.42% (n = 220,000); AID 1481; in the data active = inhibition above about 15%
Target sequence (P55072 whole entry, looked up): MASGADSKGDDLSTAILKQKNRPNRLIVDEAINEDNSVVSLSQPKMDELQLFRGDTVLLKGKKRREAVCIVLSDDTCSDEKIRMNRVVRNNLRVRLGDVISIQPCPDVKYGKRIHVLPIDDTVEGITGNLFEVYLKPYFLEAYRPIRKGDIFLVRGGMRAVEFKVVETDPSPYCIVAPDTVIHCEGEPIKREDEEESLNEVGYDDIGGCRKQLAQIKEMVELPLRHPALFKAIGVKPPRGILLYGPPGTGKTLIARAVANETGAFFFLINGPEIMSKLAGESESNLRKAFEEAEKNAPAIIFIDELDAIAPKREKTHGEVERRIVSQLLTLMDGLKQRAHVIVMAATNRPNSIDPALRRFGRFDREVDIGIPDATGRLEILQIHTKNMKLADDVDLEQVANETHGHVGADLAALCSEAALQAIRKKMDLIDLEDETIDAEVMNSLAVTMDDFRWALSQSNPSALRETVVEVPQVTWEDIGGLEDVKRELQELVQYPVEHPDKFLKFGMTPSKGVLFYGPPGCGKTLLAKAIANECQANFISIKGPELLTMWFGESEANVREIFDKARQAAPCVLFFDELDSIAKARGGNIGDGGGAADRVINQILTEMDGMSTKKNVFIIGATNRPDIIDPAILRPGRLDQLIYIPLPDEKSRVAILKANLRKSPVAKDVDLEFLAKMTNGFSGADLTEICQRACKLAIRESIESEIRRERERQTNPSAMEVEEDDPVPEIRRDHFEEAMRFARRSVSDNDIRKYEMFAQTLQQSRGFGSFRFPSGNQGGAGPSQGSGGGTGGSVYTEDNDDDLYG
TNAP inh hiacc – TNAP (human) inhibition, high acceptor. P05186. actives 0.03% (n = 200,000). purified TNAP, CDP-star luminescence, 1 M DEA. inhibition, % at 20 µM;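 active = over 50% inhibition of tissue-nonspecific alkaline phosphatase at 20 µM in the single-dose screen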
Redox H2O2 DR – generates H2O2 by DTT-dependent redox cycling, confirmed in dose response. shares compounds with DTT redox prof. phenol red-HRP absorbance. EC50, µM. actives 40% (n = 60);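 active = EC50 under a set limit for hydrogen peroxide production with the reducing agent DTT present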
p97 confirm – confirmation of human p97 ATPase inhibitors; AID 1517; recombinant p97 ATPase, Kinase-Glo ATP luminescence; shares compounds with p97 inhibitor; inhibition, % at 8 µM; actives 44% (n = 760);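 active = percent inhibition of p97 ATPase above a set limit, the primary screen's mean plus 3 SD, cut at about 15% in these data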
Hits are given with their value; i = inactive; nt = no result given. An excerpt weighted towards active compounds, which were near 0.79% of everything screened.

SMILES	TNAP inh noacc	G6PDH CS	TNAP act hiacc	DTT redox prof	p97 inhibitor	TNAP inh hiacc	Redox H2O2 DR	others
CCOc1ccc2c(=O)c(Oc3ccccc3)c(C)oc2c1	i	i	i	57.0	i	i	i
Cc1[nH]nc2c1C(=O)CC(C)(C)C2	55	i	i	i	i	i	nt
O=C(Nc1ccc(Cl)cc1C(=O)N1CCOCC1)c1ccco1	i	i	i	i	i	i	nt
CC1=NN(Cc2ccccc2)C(=O)C1C(c1ccc(Cl)cc1)C(C#N)C#N (stereo not drawn)	i	i	i	i	17.8	i	nt	p97 confirm=i
COc1ccc(CCn2c(C)cc(C(=O)CCl)c2C)cc1OC	i	i	i	i	i	i	nt
O=C(N/N=C/c1ccco1)c1cc(-c2ccc(Cl)cc2)n[nH]1	nt	nt	nt	nt	i	nt	nt
CCC(=Nc1ccc(N)cc1)C1=C(O)C(C(=O)OC)C(C)(C)CC1=O (stereo not drawn)	i	i	i	i	14.9	i	nt	p97 confirm=i
COc1ccccc1NC1=C(N2CCCCC2)C(=O)c2ccccc2C1=O	i	i	i	i	i	i	nt
CCN(CC)c1ccc(NC(=O)CCCOc2cccc(C)c2)cc1	i	i	i	i	i	i	nt
COc1cc(/C=C2/C(=O)N(c3ccccc3)N=C2C)ccc1OS(=O)(=O)c1ccccc1	i	i	i	i	i	i	nt
Cc1oc2c(c1C(=O)c1ccc(Cl)cc1)C(=O)C(=O)c1ccccc1-2	i	60.1	i	344.2	i	i	6.44
COC(=O)c1cc(NC(=O)c2cc(C(C)(C)C)nn2Cc2ccc(F)cc2)ccc1N1CCOCC1	nt	nt	nt	nt	i	nt	nt
C#CCOCCOCCOCCNc1nc(N2CCN(C(=O)[C@H](Cc3cc4ccccc4[nH]3)n3cc([C@@H](N)CC(C)C)nn3)CC2)nc(N2CCN(C(=O)[C@H](Cc3cc4ccccc4[nH]3)n3cc([C@@H](N)CC(C)C)nn3)CC2)n1	i	i	i	i	27	i	nt	p97 confirm=27
COc1ccc(-n2c(NC(=O)c3ccc(Br)o3)c(C#N)c3nc4ccccc4nc32)cc1	i	i	i	i	i	i	nt
CC(C)CN(C(=O)COC(=O)c1ccc([N+](=O)[O-])o1)C1CCS(=O)(=O)C1 (stereo not drawn)	i	i	i	121.7	i	i	i
CNC1=C(N(C(C)=O)c2ccc(Br)cc2)C(=O)c2ccccc2C1=O	i	51.8	i	107.6	i	i	i
CC(=O)Nc1cc(OC(C)=O)c2nonc2c1OC(C)=O	i	58.6	i	113.1	29.6	i	7.85	p97 confirm=31.6
O=S(=O)(Nc1c(S(=O)(=O)c2ccccc2)c2nc3ccccc3nc2n1C1CCCCC1)c1ccccc1	i	i	i	95.5	19.7	i	12.3	p97 confirm=i
O=C(NCc1cccs1)C1CCN(C(=O)NCc2ccccc2)CC1	i	i	i	i	i	i	nt
CC1CCc2c(sc3ncn(CCO)c(=O)c23)C1 (stereo not drawn)	i	i	i	i	i	i	nt
O=C(O)c1cccc(N2C(=O)/C(=C/c3ccc(SCc4ccc(Cl)cc4)o3)SC2=S)c1	i	i	i	i	i	i	nt
Cc1cc(C)c(S(=O)(=O)/N=C2/C=C(Sc3ncn[nH]3)C(=O)c3ccccc32)cc1C	i	51.2	i	142.9	i	i	23.3
COc1ccc(CN2C(=O)c3cccnc3C2O)cc1 (stereo not drawn)	i	i	i	67.8	i	i	i
O=c1ccc(NS(=O)(=O)c2ccccc2Cl)cn1Cc1ccc(Cl)c(Cl)c1	i	i	i	i	i	i	nt
CC1=CC(C)(C)N(C(=O)CNC2CCCC2)c2cc(C)ccc21	i	i	i	i	i	i	nt
SMILES	TNAP inh noacc	G6PDH CS	TNAP act hiacc	DTT redox prof	p97 inhibitor	TNAP inh hiacc	Redox H2O2 DR	others
O=S(=O)(Nc1cc2nc3ccccc3nc2n1Cc1ccccc1)c1ccc(Cl)cc1	i	i	i	85.0	30.5	i	i	p97 confirm=43.4
O=C(Cn1ccc(C(F)(F)F)n1)N/N=C/c1cccs1	i	i	i	i	i	i	nt
Cc1ccc(C(=O)c2c(C)oc3c2C(=O)C(=O)c2ccccc2-3)cc1	i	63.3	i	457.8	21.6	i	i	p97 confirm=19.5
COc1ccc(-c2[nH]ncc2CN(C)C(C)c2ccon2)c(OC)c1 (stereo not drawn)	i	i	i	i	i	i	nt
Cc1ccccc1OCCCC(=O)NCc1ccco1	i	i	i	i	i	i	nt
CC(C)NCC(O)c1ccc(NS(C)(=O)=O)cc1 (stereo not drawn)	i	i	i	nt	i	i	nt
CC1=NN(c2ccc(C)c(C)c2)C(=O)/C1=C/c1ccc2c(c1)n(C)c(=O)n2C	i	i	i	i	24.9	i	nt	p97 confirm=i
CC(NCC1(N2CCOCC2)CCCCC1)C(=O)Nc1ccc(Cl)cc1Cl (stereo not drawn)	i	i	i	i	i	i	nt
CSc1ccccc1NC(=O)c1cnc2n(c1=O)CCS2	i	i	i	i	i	i	nt
Cc1ccc(NC(=O)C2CCN(S(=O)(=O)c3cnc[nH]3)CC2)nc1	i	i	i	i	i	i	nt
CCCCC(=Nc1ccc(N)cc1)C1=C(O)C(C(=O)OC)C(C)(C)CC1=O (stereo not drawn)	i	i	i	i	17.6	i	nt	p97 confirm=i
CN(C1=C(N2CCCCC2)C(=O)c2ccccc2C1=O)c1ccccc1	i	i	i	i	i	i	nt
O=C(Cc1c[nH]c2ccccc12)NNC(=O)c1ccccc1	i	i	i	i	i	i	nt
COc1ccc(CN2C(=O)c3cccnc3C2Nc2cc(Cl)ccc2OC)cc1 (stereo not drawn)	i	i	i	i	i	i	nt
CC(N=Cc1cccc(O)c1O)c1ccccc1 (stereo not drawn)	i	52	i	i	i	i	nt
CCC(C)n1c(NC(=O)c2ccccc2)c(C#N)c2nc3ccccc3nc21 (stereo not drawn)	i	i	i	62.7	27.0	i	i	p97 confirm=i
COc1ccccc1Nc1nc(NCc2ccco2)nc(N)c1[N+](=O)[O-]	nt	nt	nt	nt	16	nt	nt	p97 confirm=21
C=CCn1c(NS(=O)(=O)c2ccccc2)c(S(=O)(=O)c2ccc(C)cc2)c2nc3ccccc3nc21	i	i	i	99.2	31.4	i	i	p97 confirm=29.0
CCOC(=O)c1c2c(n(C)c1C)C(=O)C(=O)c1ccc(Br)cc1-2	nt	nt	nt	322.3	i	nt	0.04
O=C(COC(=O)c1ccc([N+](=O)[O-])s1)NCc1ccccc1	i	i	i	113.0	i	i	39.2
CCCCn1c(CNC(=O)CCC)nc2ccccc21	i	i	i	i	i	i	nt
CCOC(=O)CNc1nc(Cl)nc(Nc2ccc(C)cc2)n1	nt	nt	nt	nt	i	nt	nt
COC(=O)/C=C1/S/C(=N/NC(=O)c2ccc(Cl)cc2Cl)NC1=O	nt	nt	nt	nt	22	nt	nt	p97 confirm=21
CC(=O)N(/N=C1\Sc2ccccc2C1=O)c1cccc(C)c1	i	i	i	296.2	15.0	i	26	p97 confirm=24.2

Screening results deposited in PubChem by several laboratories.
